This is a sample that favours compounds with a hit; in the whole collection about 1.4% have one here.
IDE cell activ – human IDE activators in live cells, primary screen, fluorescence polarization, HEK cells, FAbeta-B substrate | Insulin-degrading enzyme (Homo sapiens), P14735 | FAbeta-B cleavage; 0% vehicle, 100% cell-free pure enzyme wells | activation, % at 5.96 µM | actives 0.073% (n = 340,000) | AID 493087, 2011;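 active means activation above the mean of all tested compounds plus 3 SD, set per screening campaign, cut at about 17% in these data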
CSN deneddyl inh – inhibitors of CSN-mediated cullin deneddylation, primary screen, biochemical, fluorescence polarization, uHTS; inhibition, % at 12.5 µM; Purified CSN, SCF-Nedd8-OG deneddylation; COP9 signalosome complex subunit 5 (Homo sapiens), Q92905; actives 0.38% (n = 360,000);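 active means pattern-corrected inhibition above about 35%, with an unprinted fluorescence ratio check between 0.5 and 1.5, limit read from the data, passing the limit was not always enough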
Target sequence (Q92905 whole entry, looked up, one chain of several): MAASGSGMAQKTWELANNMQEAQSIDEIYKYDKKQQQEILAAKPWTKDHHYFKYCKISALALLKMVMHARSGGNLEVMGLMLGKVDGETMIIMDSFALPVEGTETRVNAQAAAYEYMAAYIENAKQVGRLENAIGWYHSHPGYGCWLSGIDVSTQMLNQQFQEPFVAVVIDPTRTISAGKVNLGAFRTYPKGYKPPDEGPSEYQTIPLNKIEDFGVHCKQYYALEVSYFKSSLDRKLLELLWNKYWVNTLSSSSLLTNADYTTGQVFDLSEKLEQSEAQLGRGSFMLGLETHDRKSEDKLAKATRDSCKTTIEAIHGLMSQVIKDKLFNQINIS
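Test system: Human Csn5 produced in HEK293T cells | Compound: 12.5 µM single point | Times: 90 min, room temperature | Signal: Fluorescence polarization readout | Read-out basis: % inhibition of substrate cleavage by Csn5 | Controls: no-enzyme wells high, enzyme-with-substrate wells low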
IDE cell inh – human IDE inhibitors in live cells, primary screen, fluorescence polarization, HEK cells, FAbetaB substrate; Insulin-degrading enzyme (Homo sapiens), P14735; FAbetaB cleavage; inhibition, % at 5.59 µM; actives 0.41% (n = 320,000);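 active means percent inhibition above the average of all tested compounds plus 3 SD, set per screening campaign, cut at about 16% in these data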;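 further: IDE supplied by intact live HEK cells; FP after avidin binding of uncleaved biotin substrate so inhibition keeps polarization high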
HNF4A DNA FP – change in binding of human HNF4A to DNA, primary screen, biochemical, fluorescence polarization, FITC-DNA | Hepatocyte nuclear factor 4-alpha (Homo sapiens), P41235 | actives 0.3% (n = 360,000) | AID 1224865, 2016 | 1 h | activity change, % at 10 µM; in the data active means activity change above about 30%, passing the limit was not always enough
TPT1 inhibitor – Candida albicans TPT1 enzyme inhibitors, primary screen, biochemical, fluorescence polarization | tRNA 2'-phosphotransferase TPT1 (Candida albicans SC5314) | recombinant caTPT1, FP RNA substrate dephosphorylation | inhibition, % at 5 µM | actives 0.81% (n = 300,000) | AID 1962, 2009;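 active means inhibition above the mean of all tested compounds plus 3 SD, set per screening campaign, cut at about 24% in these data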
CSN5 deneddyl – Csn5 deneddylation inhibitors, confirmation, biochemical, fluorescence polarization, single concentration, SCF-Nedd8OG substrate | shares compounds with CSN deneddyl inh | actives 62% (n = 540) | inhibition, % at 16.6 µM | Csn5 deneddylation of SCF-Nedd8OG, 90 min; in the data active means inhibition above about 50%
MMP2 cntr CSN – MMP-2 protease inhibition counter-screen, confirmation, counter-screen for CSN deneddylation inhibitor project, biochemical, fluorescence, single concentration | recombinant MMP-2, FRET substrate fluorescence, 60 min | inhibition, % at 16.6 µM | shares compounds with CSN deneddyl inh | actives 33% (n = 540);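 active means corrected plate-normalized z-score of 5 or more, or -5 or less, or inhibition of 15% or more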
Thrombin cntr – counter-screen for CSN deneddylation inhibitors: bovine thrombin inhibition; shares compounds with CSN deneddyl inh; bovine thrombin cleavage of Ub4-pepOG, fluorescence polarization; inhibition, % at 16.6 µM; AID 720656; actives 49% (n = 540);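 active means inhibition at or above a set limit, with a fluorescence interference ratio between 0.5 and a set maximum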
Hits are given with their value; 0 = inactive; - = no result given.

SMILES | IDE cell activ | CSN deneddyl inh | IDE cell inh | HNF4A DNA FP | TPT1 inhibitor | CSN5 deneddyl | MMP2 cntr CSN | Thrombin cntr
CCOc1cc(/C=N/NC(=O)c2ccc(-c3csc(Nc4ccc(C)cc4)n3)cc2)ccc1OCC(=O)O | - | 49 | - | 0 | - | 0 | 30 | 0
CCCCCCSc1cccc(-c2nc3ccc(Cl)cn3c2NCc2ccccc2)c1 | 0 | 0 | 0 | 0 | 0 | - | - | -
COc1cccc(C(=O)NCC(=O)N/N=C/c2ccc3c(c2)OCO3)c1 | 0 | 0 | 0 | 0 | 0 | - | - | -
Brc1ccc2nc(C3CCCCC3)c(CC3CCCCC3)n2c1 | - | 0 | - | 0 | - | - | - | -
Cc1ccc(/C=C/C(=O)N2CCCN(C(=O)/C=C/c3ccc(C)cc3)CC2)cc1 | 0 | 0 | 0 | 0 | 0 | - | - | -
CC1=NN(c2ccccc2)C(c2ccco2)C1 (stereo not drawn) | 0 | 0 | - | 0 | - | - | - | -
CN(CC(=O)Nc1ccccc1C(=O)Nc1ccccc1)C1CCCCC1 | 0 | 0 | 0 | 0 | - | - | - | -
COC(=O)[C@@]12C[C@@H](CC(=O)NCCCN3CCCC3=O)C(=O)N(Cc3ccc4c(c3)OCO4)C1=CCC(C)(C)C2 | - | 0 | - | 0 | - | - | - | -
COc1ccc(Nc2c(C3CC3)nc3nc(C)cc(C)n23)cc1 | - | 0 | - | 0 | - | - | - | -
O=C1Nc2ccccc2-n2nnnc2C1N1CCN(CCN2CCOCC2)CC1 (stereo not drawn) | - | 0 | - | 0 | - | - | - | -
CC[n+]1c(/C=C2\Sc3ccccc3N2C)ccc2cccc(C)c21 | 0 | 70 | - | 156 | - | 0 | 0 | 0
O=C(O)COc1ccc(/C=N/NC(=O)c2ccc(-c3csc(Nc4ccc(Cl)cc4)n3)cc2)cc1 | 0 | 93 | - | 0 | - | 98 | 16 | 0
Nc1cc2c3ccccc3ccc2c2ccccc12 | 0 | 46 | - | 0 | - | 82 | 0 | 0
CCCc1cc(=O)oc2cc(OCC(=O)Nc3ccc(S(N)(=O)=O)cc3)ccc12 | 0 | 104 | 0 | 0 | 0 | 0 | 46 | 32
Cc1cc(NC(=O)CN2C(=O)N(C)C3(CCCCC3)C2=O)ccc1Br | 0 | 0 | 0 | 0 | - | - | - | -
CCN1C(=O)/C(=C/N2CCc3ccccc32)SC1=S | 0 | 37 | 0 | 0 | 0 | 104 | 0 | 0
CCCCCCCCCCCCC/C=C/[C@@H](O)[C@@H](N)CO | 0 | 41 | 0 | 0 | 0 | 0 | 0 | 0
O=C(O)CCCN1C(=O)/C(=C\C(Cl)=C\c2ccccc2)SC1=S | 0 | 40 | - | 0 | - | 75 | 30 | 0
Cc1ccc2[nH]c(=O)c(CN(CCc3ccccc3)C(c3nnnn3Cc3ccco3)C(C)C)cc2c1 (stereo not drawn) | 0 | 38 | 0 | 0 | 0 | 88 | 0 | 0
COc1ccccc1-n1cnc2c(c1=O)c1nc3ccccc3nc1n2-c1ccc(C)c(C)c1 | 0 | 88 | - | 0 | - | 124 | 0 | 0
COc1cc(/C=C2\SC(=Nc3ccc(Cl)c(C(=O)O)c3)NC2=O)c(Br)c(Br)c1O | 0 | 198 | - | 76 | - | 0 | -101 | 0
Cc1ccc(CSc2nnc(SCC(=O)N/N=C/c3c[nH]c4ccccc34)s2)cc1 | 0 | 61 | - | 108 | - | 67 | 23 | 0
Clc1ccc(C2=NCCN2)cc1 | 0 | 0 | 0 | 0 | 0 | - | - | -
O=C(CSc1nc(-c2ccc(F)cc2)nc2c1Cc1ccccc1O2)Nc1cccc(C(=O)O)c1 | 0 | 43 | - | 0 | - | 0 | 30 | 0
Cc1[nH]nc2c1C(Cc1ccccc1)C(C#N)=C(N)O2 (stereo not drawn) | 0 | 0 | 0 | 0 | 0 | - | - | -
SMILES | IDE cell activ | CSN deneddyl inh | IDE cell inh | HNF4A DNA FP | TPT1 inhibitor | CSN5 deneddyl | MMP2 cntr CSN | Thrombin cntr
O=C(OC1CCOC1=O)C1CCN(S(=O)(=O)c2c(Cl)cccc2Cl)CC1 (stereo not drawn) | 0 | 0 | 0 | 0 | 0 | - | - | -
CN1/C(=C\C(=O)COC(=O)c2ccco2)C(C)(C)c2ccccc21 | 0 | 0 | 0 | 0 | 0 | - | - | -
Cc1ccc(/C=C2\SC(=S)N(Cc3ccccc3)C2=O)o1 | 0 | 115 | 0 | 0 | 39 | 108 | 0 | 24
CCOC(=O)c1sc(Nc2ccc(Br)cc2)nc1C | 0 | 0 | 0 | 0 | 0 | - | - | -
CCOC(=O)/C(=C\Nc1ccccc1C(F)(F)F)Sc1ncc(C(F)(F)F)cc1Cl | 0 | 0 | 0 | 0 | 0 | - | - | -
CCOC(=O)c1sc2nc3c(SCCC(=O)O)cc(C(=O)c4cc(OC)ccc4O)cn3c(=O)c2c1C | 0 | 104 | - | 0 | - | 87 | 0 | 0
COc1ccc(CNC[C@H]2O[C@@H](n3ccc(=O)[nH]c3=O)[C@H](O)[C@@H]2O)cc1 | - | 0 | - | 0 | - | - | - | -
CCCCN(C=O)c1c(CC)nc2ccc(C(=O)N3CCCCC3)cn12 | - | 0 | - | 0 | - | - | - | -
COc1ccc(C2=Nc3ccccc3N(C(=O)c3ccc4ncccc4c3)C2C(=O)NC(C)(C)C)cc1 (stereo not drawn) | - | 0 | - | 0 | - | - | - | -
N=C(N)c1ccc(/C=C/c2ccc(C(=N)N)cc2O)cc1 | 0 | 46 | 0 | 0 | 0 | 0 | 0 | 32
O=C1/C(=C\c2ccc(O)c(O)c2)SC(=S)N1Cc1ccccc1 | 0 | 55 | - | 68 | - | 0 | 0 | 68
CC(NCC(=O)Nc1ccccc1C(=O)NC1CC1)c1ccc(F)cc1F (stereo not drawn) | 0 | 0 | 0 | 0 | - | - | - | -
Cc1cc(/C=c2\sc3nc4ccccc4n3c2=O)c(C)n1-c1ccc(C(=O)O)cc1 | 0 | 35 | - | 0 | - | 0 | 0 | 27
COC(=O)[C@@]1(Cc2ccc(OC)cc2)[C@H]2c3cc(C(=O)N4CCCC4)n(Cc4ccccc4)c3C[C@H]2CN1C(=O)c1ccccc1 | - | 0 | - | 0 | - | - | - | -
O=C1C(=C(I)I)c2ccccc2-c2ccccc21 | 0 | 52 | - | 0 | - | 63 | 0 | 0
O=C(/C=C/Nc1ccc(Nc2ccccc2)cc1)c1cccs1 | 0 | 37 | - | 57 | - | 94 | 0 | 0
Cc1n[nH]c(=S)n1/N=C/c1cccc(OCc2ccccc2)c1 | 0 | 0 | 0 | 0 | 0 | - | - | -
CCS(=O)(=O)C1=NN2C(=N)/C(=C\c3ccc(SCc4ccco4)o3)C(=O)N=C2S1 | 0 | 116 | - | 0 | - | 0 | 0 | 54
CC(=O)OC[C@]12CC[C@H]3[C@@](C)(CC[C@H]4C(C)(C)CCC[C@]34C)[C@@H]1CC(C1=CC(=O)OC1O)O2 (stereo partly drawn) | - | 35 | - | 0 | - | 0 | 0 | 0
COc1cc2c(oc(=O)c3cc(C)cc(OC)c32)c2c(C3OC(C)C(O)C(C)(O)C3O)ccc(O)c12 (stereo not drawn) | 0 | 35 | - | 0 | - | 107 | 0 | 0
O=[N+]([O-])c1ccc(C2=NN(c3ccccc3)C(c3ccco3)C2)cc1 (stereo not drawn) | 0 | 63 | - | 0 | - | 176 | 0 | 0

Assay outcomes: PubChem, several laboratories
